Assay results from PubChem BioAssay.
Results filed as inconclusive are left out.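 Rule for the calls, unless noted: active = viability at or below 27.92% in each of two runs, the all-compound median minus 4 SD; inconclusive = no clear call, values can overlap the other calls; inactive = the rest.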

Experiments:
[1] = OD615 S. cerevisiae growth inhibition, permissive medium, pilot counter-assay, permissive growth control for S. cerevisiae lifespan shortening project (AID 705;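 active = growth inhibition above 25% in both replicates, a cutoff set 3 SD above the mean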); conditions: OD615, 24 h, at 10 µM, active compounds read high
In short: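 Timing: 24 h exposure, 30 °C / Material: Saccharomyces cerevisiae strain carrying genetically modified DeaD replicative-lifespan system / Signal: OD at 615 nm / Compound: 10 µM single dose, 0.25% DMSO / Medium: SC raffinose/galactose permissive medium / Evaluation: reduction in yeast growth (OD615)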

[2] = Restrictive medium S. cerevisiae growth inhibition, OD615, pilot screen of yeast lifespan reduction project, restrictive growth control (AID 706;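 active = growth inhibition above a set limit, 3 SD over mean compound inhibition, in both replicates, cut at about 43% in these data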;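 note: modified DeaD lifespan yeast strain shifted to restrictive glucose medium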); conditions: OD615, 48 h, at 10 µM, active compounds read high
In short: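 System: Engineered S. cerevisiae DeaD strain | Detection: OD615 | Buffer or medium: CSMM-D glucose medium | Doses: 10 µM compound, 0.25% DMSO | Timing: 4 h pre-growth plus 48 h compound exposure, 30 °C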

[3] = viability gain of MRP-1-high H69AR cells under doxorubicin, pilot screen, MRP-1 activator project, CellTiter-Glo, duplicate (AID 807;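 active = viability increase at or above a cutoff of the median across tested compounds plus 3 SD, cut at about 8.5% in these data, passing the limit was not always enough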;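 note: compound pretreatment 18-22 h then 72 h combined with doxorubicin; 0% = doxorubicin alone and 100% = vehicle without doxorubicin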); conditions: H69AR viability with doxorubicin, CellTiter-Glo luminescence; at 10 µM; active compounds read high
[4] = growth suppression of beta-catenin knockout HCT116, pilot screen, human colon tumor cells (AID 823;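 active = cell viability at or below a set limit in both duplicate runs, the limit being the all-compound median minus 4 SD, cut at about 23% in these data, passing the limit was not always enough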;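 note: 0% = wells killed by 20 µM Hyamine and 100% = untreated DMSO cell wells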); conditions: CellTiter-Glo, 60 h, at 10 µM, active compounds read low
[5] = growth suppression of PTEN-deleted HCT116, pilot screen, cell-based, HCT116 clonal line, CellTiter-Glo (AID 824); conditions: 60 h, at 10 µM, active compounds read low;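 note: 0% = 20 µM Hyamine control and 100% = vehicle cell control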
[6] = inhibitors of the yeast RAM network, pilot screen, dse1pr::URA3 reporter, 5-FOA selection (AID 869;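 active = inhibition over a set limit, the all-compound mean plus 3 SD, in both replicate runs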;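 note: 0% = DMSO wells with no growth and 100% = 10 µM 1-NA-PP1 with full growth; RAM network block rescues cells from 5-FOA so hits raise OD615 growth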); conditions: S. cerevisiae dse1pr::URA3 5-FOA growth, OD615, 2 d; at 10 µM; active compounds read high; strain carries analog-sensitive mutant Cbk1 kinase
[7] = RAM signaling pathway blockade in yeast – S. cerevisiae, Pdr1DBD-CYC8 efflux-inhibited sensitized strain, primary screen (AID 1298;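 active = RAM network inhibition above 8.4% in each of two replicates, 3 SD over the compound average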;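 note: 0% = DMSO untreated cells without growth and 100% = 10 µM 1-NA-PP1 full growth; higher means more yeast growth rescued from 5-FOA killing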); conditions: S. cerevisiae cbk1-as DSE1-URA3 strain, 5-FOA growth OD615, 2 d; at 50 µM; active compounds read high

CC(=O)C1=C(O)C(=O)N(c2nnn(C)n2)C1c1cccs1 (stereo unspecified)
inactive: growth inhibition [1] -9.56% | growth inhibition [2] -6.22% | viability increase [3] -1.76% | viability [4] 107% | viability [5] 95.8% | inhibition [6] 2.02% | RAM network inhibition [7] 0.72%

O=C(Cc1cccs1)Nc1nnc(-c2ccncc2)s1
inactive: growth inhibition [1] -0.91% | growth inhibition [2] 3.21% | viability increase [3] 2.53% | viability [4] 108% | viability [5] 98.8% | inhibition [6] 0.38% | RAM network inhibition [7] 0.83%

COCCOC(=O)C1=C(C)NC(=O)NC1C1CC=CCC1 (stereo unspecified)
inactive: growth inhibition [1] -6.74% | growth inhibition [2] -6.73% | viability increase [3] 0.63% | viability [4] 91.5% | viability [5] 101% | inhibition [6] 1.45% | RAM network inhibition [7] 5.08%

CCOc1ccccc1N1C(=O)CC(Nc2ccc(N3CCOCC3)cc2)C1=O (stereo unspecified)
inactive: growth inhibition [1] -0.205% | growth inhibition [2] 7.53% | viability increase [3] -2.65% | viability [4] 101% | viability [5] 101% | inhibition [6] 1.6% | RAM network inhibition [7] 5.11%

COc1ccc(Cn2c(=O)[nH]c3cc(C(=O)NCCCN4CCCCC4)ccc3c2=O)cc1
inactive: growth inhibition [1] -4.93% | growth inhibition [2] -8.5% | viability increase [3] -2.31% | viability [4] 74.5% | viability [5] 77.4% | inhibition [6] 0.53% | RAM network inhibition [7] 4.83%

O=C1C(=O)N(CCO)C(c2ccccc2)/C1=C(\O)c1ccccc1 (stereo unspecified)
inactive: growth inhibition [1] -18.6% | growth inhibition [2] -8.67% | viability increase [3] 0.49% | viability [4] 99.7% | viability [5] 101% | inhibition [6] 1.29% | RAM network inhibition [7] 0.42%

COc1ccc(CC(=O)c2ccc(O)cc2O)cc1OC
inactive: growth inhibition [1] -6.46% | growth inhibition [2] -7.7% | viability increase [3] -3.53% | viability [4] 95.6% | viability [5] 89.2% | inhibition [6] 1.26% | RAM network inhibition [7] 2.27%

O=C(CN1C(=O)COc2ccccc21)Nc1ccc(F)cc1
inactive: growth inhibition [1] -5.98% | growth inhibition [2] 6.11% | viability increase [3] -5.59% | viability [4] 106% | viability [5] 91.6% | inhibition [6] 1.26% | RAM network inhibition [7] 0.3%

CSc1oc(-c2ccc(F)cc2)nc1S(=O)(=O)c1ccccc1
inactive: growth inhibition [1] -2.16% | growth inhibition [2] 0.385% | viability increase [3] -1.13% | viability [4] 97.2% | viability [5] 93.7% | inhibition [6] 0.585% | RAM network inhibition [7] 4.67%

CCN1CCN(c2cc(C)c3cc(NC(=O)c4ccncc4)ccc3n2)CC1
inactive: growth inhibition [1] -8.8% | growth inhibition [2] 1.77% | viability increase [3] -4.96% | viability [4] 82.6% | viability [5] 79.5% | inhibition [6] 1.46% | RAM network inhibition [7] 1.77%

Cc1ccc(-n2c(SCC(=O)Nc3nccs3)nc3c(c2=O)SCC3)cc1
inactive: growth inhibition [1] -10.3% | growth inhibition [2] -5.16% | viability increase [3] -6.87% | viability [4] 94.2% | viability [5] 92.2% | inhibition [6] 3.41% | RAM network inhibition [7] 6.62%

COC(=O)C(C)Sc1nnc(Cc2cc(=O)[nH]c(=O)[nH]2)n1-c1ccc(OC)cc1 (stereo unspecified)
inactive: growth inhibition [1] 8.07% | growth inhibition [2] 4.31% | viability increase [3] 0.81% | viability [4] 106% | viability [5] 101% | inhibition [6] 1.41% | RAM network inhibition [7] 2.47%

COc1ccc(OC)c(NC(=O)c2nnn(CCc3ccccc3)c2N)c1
inactive: growth inhibition [1] -5.97% | growth inhibition [2] -3.14% | viability increase [3] -4.62% | viability [4] 88% | viability [5] 89.7% | inhibition [6] 1.85% | RAM network inhibition [7] 13.1%

COC(=O)C1CCN(C(=O)c2ccccc2NC(C)=O)CC1
inactive: growth inhibition [1] -12% | growth inhibition [2] -16.4% | viability increase [3] -0.52% | viability [4] 101% | viability [5] 99.6% | inhibition [6] -0.23% | RAM network inhibition [7] 2.21%

CCOC(=O)c1ccc(Nc2ccc(-c3ccc(OC)c(OC)c3)nn2)cc1
inactive: growth inhibition [1] -6.25% | growth inhibition [2] -20% | viability increase [3] -5.24% | viability [4] 80.8% | viability [5] 77.2% | inhibition [6] 2.08% | RAM network inhibition [7] 3.37%

C=CCn1c(CSc2nc3ccccc3s2)nnc1SCC(=O)OCC
inactive: growth inhibition [1] -1.57% | growth inhibition [2] 27.4% | viability increase [3] -0.04% | viability [4] 97.6% | viability [5] 101% | inhibition [6] -0.335% | RAM network inhibition [7] 9.66%

C=CCn1cc(C(=O)N2CCN(C)CC2)c(=O)c2cc(S(=O)(=O)N3CCCC3)ccc21
inactive: growth inhibition [1] -6.54% | growth inhibition [2] -12.6% | viability increase [3] -0.09% | viability [4] 105% | viability [5] 106% | inhibition [6] 0.73% | RAM network inhibition [7] 3.9%

COc1ccccc1N1CCN(C(=O)CCCCn2c(=O)[nH]c3ccsc3c2=O)CC1
inactive: growth inhibition [1] -4.33% | growth inhibition [2] 7.52% | viability increase [3] -2.84% | viability [4] 94% | viability [5] 88.5% | inhibition [6] 2.13% | RAM network inhibition [7] 5.16%

O=C(CN1c2cccc3cccc(c23)S1(=O)=O)NCc1ccc2c(c1)OCO2
inactive: growth inhibition [1] -1.29% | growth inhibition [2] -6.94% | viability increase [3] -3.03% | viability [4] 89.2% | viability [5] 82.6% | inhibition [6] 1.05% | RAM network inhibition [7] 5.12%

N=c1oc2ccccc2cc1-c1nc2ccccc2c(=O)[nH]1
inactive: growth inhibition [1] 2.5% | growth inhibition [2] 1.96% | viability increase [3] 2.52% | viability [4] 94.3% | viability [5] 96.3% | inhibition [6] 2% | RAM network inhibition [7] 4.24%

COc1ccc(-c2nc(C#N)c(NC(C)C)o2)cc1
inactive: growth inhibition [1] -4.08% | growth inhibition [2] -2.25% | viability increase [3] -0.02% | viability [4] 90.4% | viability [5] 93.8% | inhibition [6] 2.67% | RAM network inhibition [7] 3.99%

COc1ccc(-c2nn(-c3ccccc3)cc2C(=O)O)cc1
inactive: growth inhibition [1] -8.52% | growth inhibition [2] 1.15% | viability increase [3] -3.69% | viability [4] 105% | viability [5] 97% | inhibition [6] 3.71% | RAM network inhibition [7] 11.1%

COc1ccc(OC)c2sc(NC(=O)C3CC3)nc12
inactive: growth inhibition [1] 1.08% | growth inhibition [2] 5.55% | viability increase [3] -3.24% | viability [4] 99.7% | viability [5] 90.3% | inhibition [6] 1.25% | RAM network inhibition [7] 6.06%

CC(C)OCCCNC(=O)c1cc2c(=O)n(C)c3ccccc3c2n1C
inactive: growth inhibition [1] 0.55% | growth inhibition [2] -0.705% | viability increase [3] -2.09% | viability [4] 103% | viability [5] 97% | inhibition [6] 0.185% | RAM network inhibition [7] 3.23%

CC(=O)Nc1c2c(nn1-c1cccc(Cl)c1)CS(=O)C2 (stereo unspecified)
inactive: growth inhibition [1] 3.89% | growth inhibition [2] -5.49% | viability increase [3] -0.33% | viability [4] 94.1% | viability [5] 100% | inhibition [6] 1.38% | RAM network inhibition [7] 0.11%

COc1ccc(C(=O)C(OC(=O)CNC(=O)c2ccco2)c2ccccc2)cc1 (stereo unspecified)
inactive: growth inhibition [1] -11.8% | growth inhibition [2] 3.51% | viability increase [3] -3.65% | viability [4] 100% | viability [5] 102% | inhibition [6] 1.49% | RAM network inhibition [7] 2.66%

CCOC(=O)c1cc(-c2nnc(-c3ccc(Cl)cc3)o2)c(C)nc1C
inactive: growth inhibition [1] -16.3% | growth inhibition [2] -14.2% | viability increase [3] -0.9% | viability [4] 99.7% | viability [5] 93.6% | inhibition [6] 2.19% | RAM network inhibition [7] 2.13%

Cn1c(=O)oc2cc(S(=O)(=O)NC(Cc3ccccc3)C(=O)N3CCCCC3)ccc21 (stereo unspecified)
inactive: growth inhibition [1] -6.13% | growth inhibition [2] -11.9% | viability increase [3] -2.55% | viability [4] 109% | viability [5] 98.6% | inhibition [6] 2.8% | RAM network inhibition [7] 2.02%

Cc1cccc(NC(=O)C2CCN(S(=O)(=O)c3cccc4cccnc34)CC2)c1
inactive: growth inhibition [1] 3.19% | growth inhibition [2] 11.8% | viability increase [3] -1.52% | viability [4] 88.2% | viability [5] 81.8% | inhibition [6] 3.88% | RAM network inhibition [7] 2.49%

Cc1cc(-c2ccco2)n(CC(=O)NCCN(C)C)n1
inactive: growth inhibition [1] -3.33% | growth inhibition [2] 1.02% | viability increase [3] -0.48% | viability [4] 98.8% | viability [5] 94.5% | inhibition [6] 2.31% | RAM network inhibition [7] 0.37%

COc1ccc(-c2nnnn2C)cc1S(=O)(=O)NCCc1ccccc1
inactive: growth inhibition [1] -8.48% | growth inhibition [2] 2.52% | viability increase [3] 0.12% | viability [4] 97.5% | viability [5] 104% | inhibition [6] 1% | RAM network inhibition [7] 3.03%

CC(=O)N1CC2(C)CN(C(C)=O)CC(C)(C1)C2=O
inactive: growth inhibition [1] -5.64% | growth inhibition [2] 2.83% | viability increase [3] -0.26% | viability [4] 101% | viability [5] 102% | inhibition [6] 1.9% | RAM network inhibition [7] -0.41%

COC(=O)C(C)n1cnc2c(nnn2-c2cccc(Cl)c2)c1=O (stereo unspecified)
inactive: growth inhibition [1] -6.67% | growth inhibition [2] 1.2% | viability increase [3] 2.08% | viability [4] 110% | viability [5] 99% | inhibition [6] 0.05% | RAM network inhibition [7] 6.76%
